Drawing on ChEMBL document CHEMBL4270666, “Development of Dihydrodibenzooxepine Peroxisome Proliferator-Activated Receptor (PPAR) Gamma Ligands of a Novel Binding Mode as Anticancer Agents: Effective Mimicry of Chiral Structures by Olefinic E/ Z-Isomers” (J Med Chem, 2018), this text covers EC50, Activity and inhibition for twelve molecules.

A word on the pEC50: it is the EC50 on a negative log10 scale, so that one unit is a factor of ten. The term inhibition denotes the change of the read-out against control, counted positive when it falls.

For test [1], the target named is T1, Peroxisome proliferator-activated receptor gamma (Homo sapiens, UniProt P37231).
T1 sequence (P37231 whole entry): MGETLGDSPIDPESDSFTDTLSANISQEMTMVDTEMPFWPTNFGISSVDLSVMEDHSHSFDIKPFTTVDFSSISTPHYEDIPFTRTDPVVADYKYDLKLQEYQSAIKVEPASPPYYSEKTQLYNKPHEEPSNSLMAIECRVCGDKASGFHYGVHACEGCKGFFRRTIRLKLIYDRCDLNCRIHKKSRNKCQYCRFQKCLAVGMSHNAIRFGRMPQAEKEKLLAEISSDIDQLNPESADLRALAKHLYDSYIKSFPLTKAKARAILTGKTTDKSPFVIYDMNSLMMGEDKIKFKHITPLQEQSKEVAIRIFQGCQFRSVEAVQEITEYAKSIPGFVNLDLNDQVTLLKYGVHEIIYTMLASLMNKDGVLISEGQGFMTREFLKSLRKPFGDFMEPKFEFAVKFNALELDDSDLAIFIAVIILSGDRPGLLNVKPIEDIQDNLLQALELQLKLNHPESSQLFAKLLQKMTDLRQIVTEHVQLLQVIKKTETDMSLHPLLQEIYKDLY
The test is described as follows: Transactivation of GAL4-fused human PPARgamma transfected in HEK293BENA cells after 24 hrs by steady glo-luciferase reporter gene assay. The test is classed as cell-based. For orientation: A reporter such as luciferase makes a cellular process visible.

Test [2] addresses T2, Peroxisome proliferator-activated receptor gamma (Homo sapiens) (UniProt P37231).
T2 sequence (whole entry): T1 sequence (P37231 whole entry)
The test can be described thus: Agonist activity at PPARgamma in human MKN45 cells assessed as cell differentiation at 30 nM after 5 days by Hoechst 33342 staining-based assay relative to control. A digest of the protocol: (§1)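 MKN45 cells grown in RPMI1640 with 10% FBS, penicillin/streptomycin, 37 °C, 5% CO2; seeded 2500 cells/well, exposed to compound (1-1000 nM, N = 3 per concentration) for 5 days. Hoechst 33342 nuclear stain, imaged; nuclear areas above 1,015.58 μm2 counted as aggregated clusters; aggregated-cluster area over total cell area gives aggregation rate, normalized to a reference agonist's maximum; EC50 at half-maximal activity.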

The target in test [3] is T2, Peroxisome proliferator-activated receptor gamma (Homo sapiens). The test is described as follows: Transactivation of PPARgamma in human MKN45 cells assessed as increase in angptl4 gene expression at 10 to 100 nM after 72 hrs by quantitative PCR analysis. The test is classed as cell-based. The essentials: (§2)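 MKN45 cells treated with compound for 72 h (N = 3 per concentration); cells washed in cold PBS, total RNA isolated, transcript levels measured by quantitative PCR and corrected to GAPDH; fold-induction expressed relative to control/baseline.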

For test [4] the target is unchanged. The test is described as follows: Transactivation of PPARgamma in human MKN45 cells assessed as increase in adfp gene expression at 10 to 100 nM after 72 hrs by quantitative PCR analysis. Type of test: cell-based. The essentials: as §2
For test [5] the target is unchanged. The test is described as follows: Agonist activity at PPARgamma in human MKN45 cells assessed as cell differentiation at 100 nM after 5 days by Hoechst 33342 staining-based assay. A digest of the protocol: as §1
For test [6] the target is unchanged. The test can be described thus: Transactivation of PPARgamma in human MKN45 cells assessed as decrease in vimentin gene expression at 10 to 100 nM after 72 hrs by quantitative PCR analysis. Type of test: cell-based. The essentials: as §2
For test [7], the target named is T1, Peroxisome proliferator-activated receptor gamma. The test can be described thus: Transactivation of PPARgamma (unknown origin) transfected in human DRO cells after 24 hrs by dual luciferase reporter gene assay. The test is classed as cell-based.
The nature of test [8]: Inhibition of cologenic growth of human DRO cells at 1 nM after 2 weeks by soft agar assay relative to control. Type of test: functional. The note with it: 336 h.
Test [9] is filed under the species Mus musculus. The test is described as follows: Antidiabetic activity in db/db diabetic mouse model assessed as reduction in blood glucose levels relative to vehicle-treated control. The test is classed as functional. Also on record: scale not given: the % may be the effect or the level left.

pEC50: −log10 of the molar value. Calls of active or inactive are those of the source. The calls are words filed in the database; no cut-off is given here.

In test [1], `CCCc1nc2c(CO)cccc2n1Cc1ccc2c(c1)COc1ccccc1/C2=C(\C)c1noc(=O)[nH]1` had a pEC50 of 7.48.

The molecule `CCCc1nc2c(NS(C)(=O)=O)cccc2n1Cc1ccc2c(c1)COc1ccccc1/C2=C(\C)c1noc(=O)[nH]1` gave a pEC50 in [1] of 6.78.

In turn, `CCCc1nc2ccccc2n1Cc1ccc2c(c1)COc1ccccc1/C2=C(\C)c1noc(=O)[nH]1` gave a pEC50 in [1] of 8.57.

`CCc1nc2c(C)cc(C)nc2n1Cc1ccc2c(c1)CCc1ccccc1/C2=C(\C)c1noc(=O)[nH]1` showed a pEC50 in test [1] of 6.75.

Regarding `CCCc1nc2c(C)cccc2n1Cc1ccc2c(c1)COc1ccccc1/C2=C(\C)c1noc(=O)[nH]1`, in test [2], the Activity stood at 94%. Moreover, the result in [3], in [4], in test [5] and in test [6] was Active.

With `CCCCCS(=O)(=O)NC(=O)c1ccc2nc(C)n(Cc3ccc(Cl)cc3Cl)c2c1` [ATX08-001], the pEC50 in test [1] was 6.79.

Turning to `CCCc1nc(-c2ccccc2)cn1Cc1ccc2c(c1)COc1ccccc1/C2=C(\C)c1noc(=O)[nH]1`, in test [1], the pEC50 is 6.82.

`CCc1nc2c(C)cc(C)nc2n1Cc1ccc2c(c1)COc1ccccc1/C2=C(\C)c1noc(=O)[nH]1` gave a pEC50 in test [1] of 7.08.

Molecule `Cc1cc(Oc2ccc3nc(COc4ccc(CC5SC(=O)NC5=O)cc4)n(C)c3c2)cc(C)c1N` (configuration not stated) [EFATUTAZONE] gave a pEC50 in [7] of 9.00. The inhibition at 0.001 µM in test [8] turned out to be 63%.

`CCCc1nc(-c2ccncc2)cn1Cc1ccc2c(c1)COc1ccccc1/C2=C(\C)c1noc(=O)[nH]1`: the pEC50 in test [1] was 6.23.

`CCCc1nc2c(C(=O)NCCO)cccc2n1Cc1ccc2c(c1)COc1ccccc1/C2=C(\C)c1noc(=O)[nH]1` showed a pEC50 in [1] of 7.24.

As for `O=S(=O)(Nc1cc(Cl)c(Oc2cnc3ccccc3c2)c(Cl)c1)c1ccc(Cl)cc1Cl` [INT131], in [9], the Activity turned out to be 60%.
